In ChEMBL document CHEMBL4052611, “Opportunistic Sampling of Roadkill as an Entry Point to Accessing Natural Products Assembled by Bacteria Associated with Non-anthropoidal Mammalian Microbiomes” (J Nat Prod, 2017):
pIC50: −log10 of the molar value.

What was measured:
Candida albicans [1] = test: Antibiofilm activity against Candida albicans SC5314 after 48 hrs by XTT assay; type: functional; settings: SC5314, 48 h
Method in brief: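 SC5314 grown overnight in BHI at 37 °C, then washed in PBS and resuspended in RPMI-1640 buffered to pH 7.0 with 0.17 M MOPS. Cells at 2.5×10^3 cells mL^-1 were incubated 48 h at 37 °C with compounds (2 mM DMSO stocks; DMSO ≤2% v/v final). Wells were washed twice with PBS and refilled with fresh medium. Biofilm was read by XTT (0.1 mg mL^-1, 1 h, 37 °C) at A492. Triplicate, three separate occasions.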

Candida albicans [2] = test: Induction of cell killing in Candida albicans SC5314 up to 100 uM after 48 hrs by XTT assay
Method in brief: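 Growth assay based on CLSI M27-A3, modified. SC5314 was precultured overnight in BHI at 37 °C, washed in PBS (pH 7.4) and resuspended at 2.5×10^3 cells mL^-1 in RPMI-1640/MOPS (pH 7.0). Compounds came from 2 mM DMSO stocks (DMSO ≤2% v/v final). After 48 h at 37 °C, viability was read by XTT (0.1 mg mL^-1, 1 h) at A492. MIC = lowest concentration giving ≥85% loss of metabolic activity. Triplicate, three occasions.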

| SMILES | pIC50 (Candida albicans [1]) | Activity (Candida albicans [2]) |
| --- | --- | --- |
| CCCCCCC[C@@H]1CC(=O)N[C@H](CC(C)C)C(=O)N[C@@H](CO)C(=O)N[C@@H]([C@@H](C)O)C(=O)N[C@H](Cc2ccccc2)C(=O)N[C@@H]([C@@H](C)CC)C(=O)O1 | 5.11 | Non-Toxic |
| CCCCCCC[C@@H]1CC(=O)N[C@H](CC(C)C)C(=O)N[C@@H](CO)C(=O)N[C@@H]([C@@H](C)O)C(=O)N[C@H](Cc2ccc(O)cc2)C(=O)N[C@@H]([C@@H](C)CC)C(=O)O1 | 4.53 | Non-Toxic |
| CCCCC[C@@H]1CC(=O)N[C@H](CC(C)C)C(=O)N[C@@H](CO)C(=O)N[C@@H]([C@@H](C)O)C(=O)N[C@H](Cc2ccccc2)C(=O)N[C@@H]([C@@H](C)CC)C(=O)O1 | 4.87 | Non-Toxic |
| CCCCCCC[C@@H]1CC(=O)N[C@H](CC(C)C)C(=O)N[C@@H](CO)C(=O)N[C@@H]([C@@H](C)O)C(=O)N[C@H](Cc2ccccc2)C(=O)N[C@@H](C(C)C)C(=O)O1 | 4.22 | Non-Toxic |
